Source: PubChem (several laboratories)
CHT allo act: human CHT allosteric activation; Q9GZV3; CHT-expressing cells, membrane potential dye, choline EC20; active compounds read high; LV-AA mutant CHT in HEK293 cells; B-score at 10 µM; actives 0.49% (n = 310,000); AID 488977;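 active means initial fluorescence not abnormally high and integrated response B-score, plate-corrected, over 3 SD above library mean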
T cruzi inh: blocks replication of Trypanosoma cruzi; T. cruzi beta-gal in NIH3T3, luminescence, 90 h; inhibition, % (concentration not given with the values); actives 1.4% (n = 300,000); AID 1885;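 active means mean inhibition across valid replicates above about 55%, limit read from the data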;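 further: signal also drops with host cell toxicity which is not excluded here; 0% = plate median of DMSO wells and 100% = zero luminescence signal; higher percent means less beta-gal luminescence so fewer parasites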
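System: mouse NIH/3T3 fibroblasts infected with β-gal-expressing T. cruzi Tulahuen C4 / Input: NIH/3T3 cells, 5,000 per well / Buffer or medium: Low-serum DMEM with 2% FBS / Probe or stimulus: 5000 reporter trypomastigotes per well / Schedule: ≥90 h infection period, 3 h prior cell attachment / Measured by: GalScreen luminescence, 60 min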
PolyA inhibitor: blocks polyadenylation in yeast reporter cells; activity score, % at 12 µM; actives 0.02% (n = 300,000); S. cerevisiae SKY197-pL101 polyadenylation reporter, beta-gal luminescence; efflux-impaired pdr1/pdr3 knockout yeast; score 100 = 6 SD above DMSO;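 active means lowest replicate activity score at least 50, where 100 means six control SD above control mean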;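 further: yeast exposed to compound for 9 h at 30 °C; higher score means more reporter readthrough which indicates perturbed polyadenylation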
CHT inh: human CHT choline transport inhibition; CHT-expressing cells, membrane potential dye, choline response; active compounds read low; actives 0.86% (n = 310,000); B-score at 10 µM; Q9GZV3;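 active means B-score over 3 SD under the library average, and starting fluorescence ratio not unusually high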;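 further: choline stimulus applied at its EC90 after an EC20 pre-addition; B-score computed on integrated fluorescence ratio after choline addition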
Starred values were filed as active, the others as inactive; i = inactive; ? = inconclusive; nt = no result given. Most compounds without a hit are left out; they make up all but 2.6% or so of the library.

SMILES | CHT allo act | T cruzi inh | PolyA inhibitor | CHT inh
CC(=O)N1CCC(C(=O)Nc2ccc(S(=O)(=O)N3CCCCC3)cc2)CC1 | i | -5 | -2 | i
CC(=O)N1CCc2cc(S(=O)(=O)CCC(=O)Nc3ccc(Cl)cc3F)ccc21 | i | 2 | -3 | i
Cc1ccc(C(=O)Cc2cc3ccccc3oc2=O)c(C)c1 | i | -6 | 3 | i
C/C(=N\NC(=O)c1cc(-c2cccc([N+](=O)[O-])c2)n[nH]1)c1ccccc1O | i | 61* | 19 | i
CCSc1nc(-c2ccccc2)nc(C(Cl)Cl)n1 | i | 0 | -18 | i
CCOC(=O)c1sc2nc3n(c(=O)c2c1C)CCC3 | i | -3 | 12 | i
COc1ccc(/C=N/Nc2cc(C)nc3ccc(Br)cc23)cc1 | i | 59* | 3 | i
CCn1c2ccccc2c2cc(CN3CCN(S(C)(=O)=O)CC3)ccc21 | i | 29 | -7 | i
Cc1cc(SCC(=O)N/N=C/c2ccc(O)cc2O)nc2ccccc12 | i | 69* | 0 | i
O=C(Nc1ccc2c(c1)OCO2)NC1CCN(Cc2ccccc2)CC1 | i | 56* | 11 | i
CCC(=O)Nc1ccc(C(=O)Cn2ncc(Cl)c(Cl)c2=O)cc1 | i | 49 | -5 | i
S=C1Cc2ccccc2N1 | nt | 60* | 3 | nt
O=C(Nc1nc(-c2cccc([N+](=O)[O-])c2)cs1)C(c1ccccc1)c1ccccc1 | i | 53 | 6 | i
Cc1ccc(S(=O)(=O)N(CCCO)CC(O)CON=C2c3ccccc3-c3ccccc32)cc1 (stereo not given) | i | 65* | 2 | i
C[C@@H]1CC=C[C@H]2[C@H]1C(=O)N(Cc1ccccc1)[C@H]2c1ccc2ccccc2c1 | i | 15 | -5 | i
Cc1nn(-c2ccccc2)c(N2CCCC2)c1/C=N/NC(=O)c1cc(-c2ccccc2)nc2ccccc12 | i | 63* | -17 | i
CC1(C)CC(NCCN2CCN(C3=CC(=C(C#N)C#N)CC(C)(C)C3)CC2)=CC(=C(C#N)C#N)C1 | i | 86* | 0 | i
O=C(N/N=C(\c1ccccc1)c1ccccn1)c1ccccc1Cl | i | 62* | -1 | i
Cc1ccc(C)c(S(=O)(=O)N2CCN(C(=O)c3sccc3C)CC2)c1 | i | 1 | -12 | i
C=CCc1cccc(/C=N/NC(=O)C(C)Nc2cccc(C)c2)c1O (stereo not given) | i | 81* | 0 | i
O=C(O)CSc1cccc2cccnc12 | i | 36 | 13 | i
CCOC(=O)N1CCN(C(=O)CCCCCn2c(=S)[nH]c3ccsc3c2=O)CC1 | i | 16 | -7 | i
COc1ccc(NC(=O)CCN2CCN(C/C=C/c3ccccc3)CC2)cc1 | i | 57* | -7 | i
O=C(CN1CCCCCCC1)N/N=C/c1ccc([N+](=O)[O-])o1 | i | 58* | -4 | i
CCOc1cccc(C(=O)Nc2ccccc2N2CCN(C(=O)C(C)C)CC2)c1 | i | 3 | -4 | -5.7*
SMILES | CHT allo act | T cruzi inh | PolyA inhibitor | CHT inh
O=S(=O)(NCCN1CCOCC1)c1cc(Cl)ccc1Cl | i | 0 | 10 | i
CCOc1ccc(CSC2=NCCN2)cc1Cl | i | 57* | -2 | i
CN(Cc1c(C(=O)N/N=C/c2ccc(O)cc2)nnn1-c1nonc1N)c1ccccc1 | i | 2 | 15 | i
COC(=O)Nc1ccc2c(c1)N(C(=O)CCN1CCOCC1)c1ccccc1S2 | i | 40 | 0 | i
CC(C)(CO)CNC1CCCN(C2Cc3ccccc3C2)C1 (stereo not given) | i | 66* | 3 | i
CCn1cc(C(=O)NCc2cccc(C(F)(F)F)c2)c(=O)c2ccc(C)nc21 | i | -16 | 15 | i
O=C(CCCc1ccccc1)N1CCN(C2CCCCC2)CC1 | i | -30 | ? | i
COc1ccccc1C(=O)Nc1ccnn1C1CCN(Cc2cc(C)c(C)cc2C)CC1 | i | 43 | -21 | -5.3*
C/C(Cl)=C\Cn1c(O)c(N=NC(N)=S)c2cc(Br)ccc21 | i | 77* | -27 | i
CCCc1cc(NCCCn2ccnc2)n2nc(C)c(-c3ccccc3)c2n1 | i | 17 | 9 | -7.1*
Cc1nc(-n2[nH]c3c(c2=O)CCCC3)[nH]c(=O)c1Cc1ccccc1 | i | 69* | -20 | i
